ChEMBL document CHEMBL3425458, “Design, synthesis and antitumor activity of triterpenoid pyrazine derivatives from 23-hydroxybetulinic acid” (Eur J Med Chem, 2015)

How the values were obtained:
B16 [1] = experiment: Induction of apoptosis in mouse B16 cells assessed as early apoptotic cells at 1.25 uM after 72 hrs by Annexin V-FITC/propidium iodide staining-based flow cytometry (reference value: 2.15%); assay type: functional
Method in brief: (§1)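 B16 cells were treated with vehicle or 1.25, 2.5 or 5 µM for 72 h. Annexin V/PI staining was read by flow cytometry. Values are mean ± SE of at least three independent experiments.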

[2] = Antiproliferative activity against human Bel7402 cells assessed as growth inhibition after 72 hrs by MTT assay; assay type: functional, cell-based; conditions: Bel-7402, 72 h
Method in brief: (§2)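 IC50 is the concentration inhibiting 50% cell growth. Values are mean ± S.D. from three different experiments, each performed in triplicate.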

B16 [3] = experiment: Cell cycle arrest in mouse B16 cells assessed as accumulation of cells at G2/G1 phase at 5 uM after 72 hrs by propidium iodide staining based flow cytometry (reference value: 1.83%); assay type: functional
B16 [4] = experiment: Induction of apoptosis in mouse B16 cells assessed as late apoptotic cells at 1.25 uM after 72 hrs by Annexin V-FITC/propidium iodide staining-based flow cytometry (reference value: 3.51%); assay type: functional; method in brief: as §1
B16 [5] = experiment: Induction of apoptosis in mouse B16 cells assessed as viable cells at 1.25 uM after 72 hrs by Annexin V-FITC/propidium iodide staining-based flow cytometry (reference value: […]); assay type: functional; conditions: B16, 72 h, read-out: Activity
[6] = Antiproliferative activity against human HL7702 cells assessed as growth inhibition after 72 hrs by MTT assay; assay type: cell-based; conditions: L02, 72 h
Method in brief: (§3)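 MTT assay on normal human hepatocyte line HL-7702, with 72 h treatment. Selectivity index is the IC50 in HL-7702 divided by the IC50 in each cancer cell line.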

HeLa [7] = experiment: Selectivity index, ratio of IC50 for human HL7702 cells to IC50 for human HeLa cells by MTT assay; method in brief: as §3
B16 [8] = experiment: Cell cycle arrest in mouse B16 cells assessed as accumulation of cells at G2 phase at 2.5 uM after 72 hrs by propidium iodide staining based flow cytometry (reference value: 16.73%); assay type: functional
B16 [9] = experiment: Cell cycle arrest in mouse B16 cells assessed as accumulation of cells at S phase at 2.5 uM after 72 hrs by propidium iodide staining based flow cytometry (reference value: 59.21%); assay type: functional
HeLa [10] = experiment: Antiproliferative activity against human HeLa cells assessed as growth inhibition after 72 hrs by MTT assay; assay type: functional, cell-based; method in brief: as §2
Mus musculus [11] = experiment: Toxicity against mouse xenografted with mouse B16 cells assessed as body weight at 30 mg/kg, ip administered after 7 days of tumor transplantation (reference value: 18.2 to 18.3 gms); assay type: organism-based; parameters: dose 30 mg/kg, route intraperitoneal; conditions: in vivo, 168 h
B16 [12] = experiment: Induction of apoptosis in mouse B16 cells assessed as late apoptotic cells at 5 uM after 72 hrs by Annexin V-FITC/propidium iodide staining-based flow cytometry (reference value: 3.51%); assay type: functional; method in brief: as §1
B16 [13] = experiment: Cell cycle arrest in mouse B16 cells assessed as accumulation of cells at G1 phase at 5 uM after 72 hrs by propidium iodide staining based flow cytometry (reference value: 24.06%); assay type: functional
B16 [14] = experiment: In vivo antitumor activity against mouse B16 cells xenografted in mouse assessed as tumor growth inhibitory ratio at 30 mg/kg, ip administered after 7 days of tumor transplantation measured at 25th day after tumor inoculation; assay type: functional; conditions: 168 h, route intraperitoneal
B16 [15] = experiment: Cell cycle arrest in mouse B16 cells assessed as accumulation of cells at G2 phase at 5 uM after 72 hrs by propidium iodide staining based flow cytometry (reference value: 16.73%); assay type: functional
B16 [16] = experiment: Selectivity index, ratio of IC50 for human HL7702 cells to IC50 for mouse B16 cells by MTT assay; method in brief: as §3
B16 [17] = experiment: Cell cycle arrest in mouse B16 cells assessed as accumulation of cells at G2/G1 phase at 1.25 uM after 72 hrs by propidium iodide staining based flow cytometry (reference value: 1.83%); assay type: functional
B16 [18] = experiment: Cell cycle arrest in mouse B16 cells assessed as accumulation of cells at S phase at 1.25 uM after 72 hrs by propidium iodide staining based flow cytometry (reference value: 59.21%); assay type: functional
B16 [19] = experiment: Cell cycle arrest in mouse B16 cells assessed as accumulation of cells at G2/G1 phase at 2.5 uM after 72 hrs by propidium iodide staining based flow cytometry (reference value: 1.83%); assay type: functional
B16 [20] = experiment: Induction of apoptosis in mouse B16 cells assessed as necrotic cells at 1.25 uM after 72 hrs by Annexin V-FITC/propidium iodide staining-based flow cytometry (reference value: […]); assay type: functional; method in brief: as §1
B16 [21] = experiment: Cell cycle arrest in mouse B16 cells assessed as accumulation of cells at G1 phase at 1.25 uM after 72 hrs by propidium iodide staining based flow cytometry (reference value: 24.06%); assay type: functional
Mus musculus [22] = experiment: Toxicity against mouse xenografted […] cells assessed as body weight at 30 mg/kg, ip administered after 7 days of tumor transplantation (reference value: 18.1 to 18.6 gms); assay type: organism-based; parameters: dose 30 mg/kg, route intraperitoneal; conditions: in vivo, 168 h
Method in brief: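 H22 liver cancer-bearing mice, 10 per group at start and end. Test article given ip at 30 mg/kg, with a vehicle group (0.5 mL/mouse, iv). Body weight was recorded at start and at end, alongside tumor weight.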

[23] = Antiproliferative activity against human HL60 cells assessed as growth inhibition after 72 hrs by MTT assay; assay type: functional, cell-based; conditions: HL-60, 72 h
Method in brief: (§4)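 Values are mean ± S.D. from three different experiments, each performed in triplicate.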

B16 [24] = experiment: Induction of apoptosis in mouse B16 cells assessed as early apoptotic cells at 2.5 uM after 72 hrs by Annexin V-FITC/propidium iodide staining-based flow cytometry (reference value: 2.15%); assay type: functional; method in brief: as §1
B16 [25] = experiment: Induction of apoptosis in mouse B16 cells assessed as necrotic cells at 2.5 uM after 72 hrs by Annexin V-FITC/propidium iodide staining-based flow cytometry (reference value: […]); assay type: functional; method in brief: as §1
B16 [26] = experiment: Cell cycle arrest in mouse B16 cells assessed as accumulation of cells at G2 phase at 1.25 uM after 72 hrs by propidium iodide staining based flow cytometry (reference value: 16.73%); assay type: functional
B16 [27] = experiment: Cell cycle arrest in mouse B16 cells assessed as accumulation of cells at S phase at 5 uM after 72 hrs by propidium iodide staining based flow cytometry (reference value: 59.21%); assay type: functional
[28] = Antiproliferative activity against human SF763 cells assessed as growth inhibition after 72 hrs by MTT assay; assay type: functional, cell-based; conditions: SF763, 72 h; method in brief: as §4
[29] = Selectivity index, ratio of IC50 for human HL7702 cells to IC50 for human HL60 cells by MTT assay; method in brief: as §3
B16 [30] = experiment: Antiproliferative activity against mouse B16 cells assessed as growth inhibition after 72 hrs by MTT assay; assay type: functional, cell-based; conditions: B16, 72 h; method in brief: as §2
H22 = experiment: In vivo antitumor activity […] cells xenografted in mouse assessed as tumor growth inhibitory ratio at 30 mg/kg, ip administered after 7 days of tumor transplantation measured at 25th day after tumor inoculation; assay type: functional; conditions: 168 h, route intraperitoneal
Method in brief: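 Mice bearing H22 liver cancer, 10 per group. Test article at 30 mg/kg ip. Vehicle 0.5 mL/mouse iv. Cyclophosphamide 30 mg/kg iv as positive control. Tumor weight recorded to give tumor inhibitory ratio.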

B16 [31] = experiment: Induction of apoptosis in mouse B16 cells assessed as viable cells at 5 uM after 72 hrs by Annexin V-FITC/propidium iodide staining-based flow cytometry (reference value: […]); assay type: functional; conditions: B16, 72 h, read-out: Activity
B16 [32] = experiment: Cell cycle arrest in mouse B16 cells assessed as accumulation of cells at G1 phase at 2.5 uM after 72 hrs by propidium iodide staining based flow cytometry (reference value: 24.06%); assay type: functional
B16 [33] = experiment: Induction of apoptosis in mouse B16 cells assessed as late apoptotic cells at 2.5 uM after 72 hrs by Annexin V-FITC/propidium iodide staining-based flow cytometry (reference value: 3.51%); assay type: functional; method in brief: as §1
B16 [34] = experiment: Induction of apoptosis in mouse B16 cells assessed as necrotic cells at 5 uM after 72 hrs by Annexin V-FITC/propidium iodide staining-based flow cytometry (reference value: […]); assay type: functional; method in brief: as §1
Bel-7402 = experiment: Selectivity index, ratio of IC50 for human HL7702 cells to IC50 for human BEL7402 cells by MTT assay; method in brief: as §3
B16 [35] = experiment: Induction of apoptosis in mouse B16 cells assessed as early apoptotic cells at 5 uM after 72 hrs by Annexin V-FITC/propidium iodide staining-based flow cytometry (reference value: 2.15%); assay type: functional; method in brief: as §1
[36] = Selectivity index, ratio of IC50 for human HL7702 cells to IC50 for human SF763 cells by MTT assay; method in brief: as §3
B16 [37] = experiment: Induction of apoptosis in mouse B16 cells assessed as viable cells at 2.5 uM after 72 hrs by Annexin V-FITC/propidium iodide staining-based flow cytometry (reference value: […]); assay type: functional; conditions: B16, 72 h, read-out: Activity

IC50 (HeLa [10]): 5.13 µM | IC50 (B16 [30]): 4.42 µM
SMILES: C=C(C)[C@@H]1CC[C@]2(C(=O)N3CCOCC3)CC[C@]3(C)[C@H](CC[C@@H]4[C@@]5(C)Cc6nccnc6[C@@](C)(COC(C)=O)[C@@H]5CC[C@]43C)[C@@H]12
Activity (B16 [1]): 11.33% | IC50 [2]: 7.03 µM | Activity (B16 [3]): 1.85% | Activity (B16 [4]): 5.18% | viability at 1.25 µM (B16 [5]): 82.6% | IC50 [6]: 75.4 µM | Ratio IC50 (HeLa [7]): 14.7 | Activity (B16 [8]): 6.54% | Activity (B16 [9]): 58.79% | Activity (Mus musculus [11]): 25.9 g | Activity (B16 [12]): 12.1% | Activity (B16 [13]): 33.46% | inhibition in vivo at 30 mg/kg (B16 [14]): 62.7% | Activity (B16 [15]): 3.27% | Ratio IC50 (B16 [16]): 17.1 | Activity (B16 [17]): 1.82% | Activity (B16 [18]): 61.15% | Activity (B16 [19]): 1.85% | Activity (B16 [20]): 0.86% | Activity (B16 [21]): 29.67% | Activity (Mus musculus [22]): 25.9 g | IC50 [23]: 7.11 µM | Activity (B16 [24]): 20.14% | Activity (B16 [25]): 0.52% | Activity (B16 [26]): 9.18% | Activity (B16 [27]): 63.27% | IC50 [28]: 3.53 µM | Ratio IC50 [29]: 11 | inhibition in vivo at 30 mg/kg (H22): 55.6% | viability at 5 µM (B16 [31]): 40.6% | Activity (B16 [32]): 34.67% | Activity (B16 [33]): 11.48% | Activity (B16 [34]): 1.96% | Ratio IC50 (Bel-7402): 11 | Activity (B16 [35]): 45.34% | Ratio IC50 [36]: 21.4 | viability at 2.5 µM (B16 [37]): 67.8%
